Data: ChEMBL document CHEMBL3734648, “The synthesis of indolo[2,3-b]quinoline derivatives with a guanidine group: highly selective cytotoxic agents” (Eur J Med Chem, 2015)
Activity calls are given as the source filed them. The calls are words filed in the database; no cut-off is given here.

Columns and labels:
[1] = system: erythrocytes (Homo sapiens); experiment: Hemolytic activity in human erythrocytes after 30 mins by spectrophotometry
[2] = Induction of DNA intercalation (unknown origin) after 24 hrs by methyl green dye displacement assay
Method in brief: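 Compound displaces methyl green from a DNA/methyl green complex. IC50 is the concentration giving a 50% decrease in the initial absorbance of the DNA/methyl green solution. Mean ± SD, n = 3–5.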

[3] = system: A549; experiment: Antiproliferative activity against human A549 cells after 72 hrs by sulforhodamine B assay; format: functional, cell-based; conditions: A549, 72 h
[4] = system: LoVo; experiment: Antiproliferative activity against human LoVo cells after 72 hrs by sulforhodamine B assay; format: functional, cell-based
[5] = system: MCF7; experiment: Antiproliferative activity against human MCF7 cells after 72 hrs by sulforhodamine B assay; format: functional, cell-based; conditions: MCF7, 72 h
[6] = system: BALB/3T3; experiment: Cytotoxicity against mouse BALB/3T3 cells assessed as cell viability after 1 hr by sulforhodamine B assay; format: cell-based; conditions: BALB/3T3, 1 h
[7] = system: KB; experiment: Antiproliferative activity against human KB cells after 72 hrs by sulforhodamine B assay; format: functional, cell-based
[8] = system: Candida albicans; experiment: Inhibition of biofilm formation of Candida albicans assessed as reduction in cell viability of biofilm after 24 hrs by XTT staining based spectrophotometry; format: functional; conditions: read-out: ED50 (the source's name)
Method in brief: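 Candida albicans biofilms grown in vitro in 96-well plates, then exposed to compounds, and biofilm cell viability determined. ED50 reported as mean ± SD, n = 3.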

[9] = system: KB; experiment: Induction of apoptosis in human KB cells assessed as induction of caspase-3/7 activity at 0.5 uM after 72 hrs by Ac-DEVD-ACC-based fluorescence assay; format: functional, cell-based
Method in brief: (§1)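 KB cells treated for 72 h at 1.0 or 0.5. Caspase-3/7 activity measured by an enzymatic assay, normalized to protein content and expressed relative to untreated control. Significance versus control at p ≤ 0.05.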

[10] = system: KB; experiment: Induction of cell cycle arrest in human KB cells assessed as accumulation at G0/G1 phase at 0.25 uM after 72 hrs by propidium iodide staining based flow cytometry (reference value: 53.2 +/- 5.8%); format: functional
Method in brief: (§2)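 KB cells exposed for 72 h at […]. Cell-cycle phase distribution (G0/G1, S, G2/M) given as mean ± SD from independent experiments. Treated cells compared with control cells by Mann–Whitney U test, significance at p ≤ 0.05.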

[11] = system: A549; experiment: Selectivity index, ratio of IC50 for mouse BALB/3T3 cells to IC50 for human A549 cells; format: functional
[12] = system: KB; experiment: Induction of apoptosis in human KB cells assessed as apoptotic cells at 0.5 uM after 72 hrs by Annexin V/propidium iodide staining-based flow cytometry (reference value: 4.8 +/- 2.4 %); format: functional
Method in brief: (§3)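 Apoptosis and necrosis in KB cells after 72 h exposure at 1.0 or 0.5. Staining with annexin V (AV) and propidium iodide (PI). Cells scored as live (AV−/PI−), apoptotic (AV+/PI−) or necrotic (AV+/PI+). Values as mean ± SD, compared with control cells at p ≤ 0.05.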

[13] = system: KB; experiment: Induction of cell cycle arrest in human KB cells assessed as accumulation at G2/M phase at 0.5 uM after 72 hrs by propidium iodide staining based flow cytometry (reference value: 14.7 +/- 1.1 %); format: functional
Method in brief: as §2

[14] = system: KB; experiment: Induction of cell cycle arrest in human KB cells assessed as accumulation at G2/M phase at 0.25 uM after 72 hrs by propidium iodide staining based flow cytometry (reference value: 14.7 +/- 1.1 %); format: functional
Method in brief: as §2

[15] = system: KB; experiment: Induction of cell cycle arrest in human KB cells assessed as accumulation at G0/G1 phase at 1 uM after 72 hrs by propidium iodide staining based flow cytometry (reference value: 53.2 +/- 5.8%); format: functional
Method in brief: as §2

[16] = system: KB; experiment: Induction of apoptosis in human KB cells assessed as induction of caspase-3/7 activity at 1 uM after 72 hrs by Ac-DEVD-ACC-based fluorescence assay relative to control; format: functional
Method in brief: as §1

[17] = system: KB; experiment: Induction of cell cycle arrest in human KB cells assessed as accumulation at S phase at 0.5 uM after 72 hrs by propidium iodide staining based flow cytometry (reference value: 32.1 +/- 5.4%); format: functional
Method in brief: as §2

[18] = system: KB; experiment: Induction of apoptosis in human KB cells assessed as necrotic cells at 1 uM after 72 hrs by Annexin V/propidium iodide staining-based flow cytometry (reference value: 3.9 +/- 0.8 %); format: functional
Method in brief: as §3

[19] = system: KB; experiment: Induction of mitochondrial membrane potential loss in human KB cells at 0.5 to 1 uM after 72 hrs by JC-1 staining based flow cytometric analysis; format: functional
Method in brief: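 Mitochondrial membrane potential of KB cells read after 72 h exposure at 1.0 and 0.5. Fraction of cells with reduced potential compared with control cells, significance at p ≤ 0.05.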

[20] = system: KB; experiment: Induction of apoptosis in human KB cells assessed as live cells at 1 uM after 72 hrs by Annexin V/propidium iodide staining-based flow cytometry (reference value: 91.3 +/- 3.1 %); format: functional
Method in brief: as §3

[21] = system: KB; experiment: Induction of cell cycle arrest in human KB cells assessed as accumulation at S phase at 1 uM after 72 hrs by propidium iodide staining based flow cytometry (reference value: 32.1 +/- 5.4%); format: functional
Method in brief: as §2

[22] = system: MCF7; experiment: Selectivity index, ratio of IC50 for mouse BALB/3T3 cells to IC50 for human MCF7 cells; format: functional
[23] = system: KB; experiment: Induction of apoptosis in human KB cells assessed as apoptotic cells at 1 uM after 72 hrs by Annexin V/propidium iodide staining-based flow cytometry (reference value: 4.8 +/- 2.4 %); format: functional
Method in brief: as §3

[24] = system: KB; experiment: Induction of apoptosis in human KB cells assessed as necrotic cells at 0.5 uM after 72 hrs by Annexin V/propidium iodide staining-based flow cytometry (reference value: 3.9 +/- 0.8 %); format: functional
Method in brief: as §3

[25] = system: KB; experiment: Induction of apoptosis in human KB cells assessed as live cells at 0.5 uM after 72 hrs by Annexin V/propidium iodide staining-based flow cytometry (reference value: 91.3 +/- 3.1 %); format: functional
Method in brief: as §3

[26] = system: KB; experiment: Induction of cell cycle arrest in human KB cells assessed as accumulation at G0/G1 phase at 0.5 uM after 72 hrs by propidium iodide staining based flow cytometry (reference value: 53.2 +/- 5.8%); format: functional
Method in brief: as §2

[27] = system: KB; experiment: Induction of cell cycle arrest in human KB cells assessed as accumulation at S phase at 0.25 uM after 72 hrs by propidium iodide staining based flow cytometry (reference value: 32.1 +/- 5.4%); format: functional
Method in brief: as §2

[28] = system: KB; experiment: Induction of cell cycle arrest in human KB cells assessed as accumulation at G2/M phase at 1 uM after 72 hrs by propidium iodide staining based flow cytometry (reference value: 14.7 +/- 1.1 %); format: functional
Method in brief: as §2

[29] = Hemolytic activity in human RBC after 30 mins by spectrophotometry; format: ADME, cell-based, Erythrocyte; conditions: for Activity: erythrocyte, 0.5 h; for HC50 at 0.5 h: human red blood cells
Method in brief: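 Human red blood cells incubated with compound over 10^-6 to 5×10^-4 M for 30 min at 37 °C. HC50 taken as the concentration lysing 50% of cells. Mean ± SD of three individual determinations.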

## Cc1c2c3ccccc3nc-2n(C)c2ccccc12
[1]
  HC50 at 0.5 h: 120 µM
[2]
  IC50: 367 µM

## Cc1c2c3cc(NC(=O)[C@@H]4CCCN4C(=N)N)ccc3nc-2n(C)c2ccccc12
[3]
  IC50: 11 µM
[4]
  IC50: 7.76 µM
[5]
  IC50: 7.85 µM
[6]
  IC50: 31.9 µM
[7]
  IC50: 15.6 µM

## Cc1c2ccccc2nc2c1c1cc(NC(=O)[C@@H]3CCCN3)ccc1n2CCN(C)C
[3]
  IC50: 0.27 µM
[4]
  IC50: 0.06 µM
[5]
  IC50: 0.32 µM
[6]
  IC50: 0.36 µM
[8]
  EC50: 25.5 µM
[7]
  IC50: 0.38 µM
[2]
  IC50: 42.2 µM

## CCOc1ccc(-c2nc3ccc(-c4nc5ccc(N6CCN(C)CC6)cc5[nH]4)cc3[nH]2)cc1
[2]
  IC50: 12.1 µM

## Cc1c2c3cc(NC(=N)N)ccc3nc-2n(C)c2ccccc12.Cl.Cl
[3]
  IC50: 0.14 µM
[9]
  Activity: Active
[10]
  Activity: 39.5%
[11]
  Ratio IC50: 600
[12]
  Activity: 43.7%
[13]
  Activity: 31%
[4]
  IC50: 76.9 µM
[5]
  IC50: 0.06 µM
[14]
  Activity: 25.3%
[15]
  Activity: 32.8%
[16]
  fold change (FC): 5
[17]
  Activity: 39.8%
[18]
  Activity: 12.2%
[19]
  Activity: 11%
[20]
  Activity: 62.1%
[21]
  Activity: 48.6%
[22]
  Ratio IC50: 600
[6]
  IC50: 66.4 µM
[23]
  Activity: 25.7%
[8]
  EC50: 197 µM
[7]
  IC50: 0.88 µM
[24]
  Activity: 8.2%
[25]
  Activity: 41.1%
[26]
  Activity: 29.2%
[27]
  Activity: 35.3%
[2]
  IC50: 71.5 µM
[28]
  Activity: 18.6%

## Cc1c2ccccc2nc2c1c1cc(NC(=O)[C@@H]3CCCN3C(=N)N)ccc1n2CCN(C)C
[3]
  IC50: 6.22 µM
[4]
  IC50: 8.31 µM
[5]
  IC50: 2.06 µM
[6]
  IC50: 13.4 µM
[7]
  IC50: 7.37 µM

## Cc1c2ccccc2nc2c1c1cc(NC(=N)N)ccc1n2CCN(C)C.Cl.Cl.Cl.Cl
[3]
  IC50: 3.24 µM
[10]
  Activity: 51.6%
[12]
  Activity: 32.5%
[13]
  Activity: 24.6%
[4]
  IC50: 9.38 µM
[5]
  IC50: 0.81 µM
[14]
  Activity: 17.3%
[15]
  Activity: 33.4%
[16]
  fold change (FC): 2
[17]
  Activity: 31.6%
[18]
  Activity: 7.5%
[19]
  Activity: 11%
[20]
  Activity: 68.1%
[21]
  Activity: 46.9%
[6]
  IC50: 30 µM
[23]
  Activity: 24.4%
[8]
  EC50: 287 µM
[7]
  IC50: 0.87 µM
[24]
  Activity: 5.9%
[25]
  Activity: 61.5%
[26]
  Activity: 43.8%
[27]
  Activity: 31.1%
[2]
  IC50: 101 µM
[28]
  Activity: 19.6%

## Cc1c2c3cc(NC(=O)CNC(=N)N)ccc3nc-2n(C)c2ccccc12.Cl.Cl.Cl
[3]
  IC50: 1.82 µM
[4]
  IC50: 0.83 µM
[5]
  IC50: 4.75 µM
[6]
  IC50: 4.47 µM
[8]
  EC50: 4.2 µM
[29]
  Activity: Dose-dependent effect
  HC50 at 0.5 h: 192 µM
[7]
  IC50: 3.88 µM
[2]
  IC50: 40.5 µM

## Cc1c2c3cc(N)ccc3nc-2n(C)c2ccccc12
[3]
  IC50: 0.16 µM
[4]
  IC50: 0.07 µM
[5]
  IC50: 0.52 µM
[6]
  IC50: 0.54 µM
[8]
  EC50: 41 µM
[7]
  IC50: 0.72 µM
[2]
  IC50: 150 µM

## Cc1c2ccccc2nc2c1c1cc(N)ccc1n2CCN(C)C
[3]
  IC50: 0.88 µM
[4]
  IC50: 0.077 µM
[5]
  IC50: 0.33 µM
[6]
  IC50: 0.56 µM
[8]
  EC50: 34.2 µM
[7]
  IC50: 0.86 µM
[2]
  IC50: 125 µM

## Cc1c2ccccc2nc2c1c1cc(NC(=O)CN)ccc1n2CCN(C)C.Cl.Cl.Cl
[3]
  IC50: 0.74 µM
[4]
  IC50: 0.09 µM
[5]
  IC50: 0.75 µM
[6]
  IC50: 0.61 µM
[8]
  EC50: 74.3 µM
[29]
  Activity: Dose-dependent effect
  HC50 at 0.5 h: 80.3 µM
[7]
  IC50: 1.13 µM
[2]
  IC50: 80.3 µM

## Cc1c2ccccc2nc2c1c1cc(NC(=O)CNC(=N)N)ccc1n2CCN(C)C
[3]
  IC50: 1.96 µM
[4]
  IC50: 0.82 µM
[5]
  IC50: 2.31 µM
[6]
  IC50: 3.55 µM
[7]
  IC50: 1.23 µM
